The text below walks through data of ChEMBL document CHEMBL1144025, “1,3-Dipropyl-8-(1-phenylacetamide-1H-pyrazol-3-yl)-xanthine derivatives as highly potent and selective human A(2B) adenosine receptor antagonists” (Bioorg Med Chem, 2008).

pKi: −log10 of the molar value.

Holding throughout (type): cell-based
One experiment deals with T1, Adenosine receptor A3 (Homo sapiens, UniProt P0DMS8).
T1 sequence (P0DMS8 whole entry): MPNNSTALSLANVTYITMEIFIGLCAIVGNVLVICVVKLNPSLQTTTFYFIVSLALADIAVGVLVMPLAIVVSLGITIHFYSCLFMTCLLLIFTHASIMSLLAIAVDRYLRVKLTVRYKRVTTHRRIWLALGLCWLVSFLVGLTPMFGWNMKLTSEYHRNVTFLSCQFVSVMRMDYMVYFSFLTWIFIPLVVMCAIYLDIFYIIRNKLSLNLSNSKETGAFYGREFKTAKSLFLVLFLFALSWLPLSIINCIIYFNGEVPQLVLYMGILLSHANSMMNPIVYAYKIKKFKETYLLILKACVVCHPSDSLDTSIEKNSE
Kind of experiment: Displacement of [3H]MRE3008F20 from human adenosine A3 receptor expressed in CHO cells. A digest of the protocol: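 Membranes (50 µg protein/assay) in 50 mM Tris-HCl, 10 mM MgCl2, 1 mM EDTA, pH 7.4, incubated 120 min at 4 °C with [³H]MRE3008F20 and at least 6–8 ligand concentrations. Nonspecific binding defined with 1 µM MRE 3008F20. Glass fiber filtration and counting. Ki via Cheng-Prusoff; n = 3–6.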
A general note: Displacement assays read how much labelled ligand stays bound in the presence of the test substance.

Another experiment deals with T2, Adenosine receptor A1 (Homo sapiens, UniProt P30542).
T2 sequence (P30542 whole entry): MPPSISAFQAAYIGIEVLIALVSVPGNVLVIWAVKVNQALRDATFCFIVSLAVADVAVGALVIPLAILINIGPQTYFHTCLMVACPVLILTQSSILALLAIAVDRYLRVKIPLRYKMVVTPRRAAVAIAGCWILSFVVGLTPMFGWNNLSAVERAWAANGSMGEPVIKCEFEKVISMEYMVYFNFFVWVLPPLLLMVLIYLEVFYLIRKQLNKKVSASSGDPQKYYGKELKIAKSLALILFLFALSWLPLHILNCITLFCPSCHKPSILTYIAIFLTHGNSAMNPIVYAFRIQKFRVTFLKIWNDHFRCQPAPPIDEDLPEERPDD
Nature of the experiment: Displacement of [3H]DPCPX from human adenosine A1 receptor expressed in CHO cells.

A further experiment addresses Adenosine receptor A2a (Homo sapiens, UniProt P29274). Kind of experiment: Displacement of [3H]ZM-241385 from human adenosine A2A receptor expressed in CHO cells. The gist of the method:
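Membranes (50 µg protein/assay) in 50 mM Tris-HCl, 10 mM MgCl2, pH 7.4, incubated 60 min at 4 °C with [³H]ZM241385 and at least 6–8 concentrations of compound. Nonspecific binding defined with 1 µM ZM 241385. GF/B filtration and counting. Ki by Cheng-Prusoff; n = 3–6.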

Another experiment addresses T3, Adenosine receptor A2b (Homo sapiens, UniProt P29275).
T3 sequence (P29275 whole entry): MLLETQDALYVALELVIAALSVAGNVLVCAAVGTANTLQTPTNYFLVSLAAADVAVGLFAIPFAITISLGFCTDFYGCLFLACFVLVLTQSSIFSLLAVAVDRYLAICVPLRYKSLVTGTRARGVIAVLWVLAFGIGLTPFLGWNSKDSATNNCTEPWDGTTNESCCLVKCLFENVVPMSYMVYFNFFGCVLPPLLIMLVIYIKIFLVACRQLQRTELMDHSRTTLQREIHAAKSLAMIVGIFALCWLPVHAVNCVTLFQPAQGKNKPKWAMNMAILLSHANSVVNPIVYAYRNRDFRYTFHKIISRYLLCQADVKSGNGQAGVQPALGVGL
Kind of experiment: Displacement of [3H]MRE2029F20 from human adenosine A2B receptor expressed in HEK293 cells. A digest of the protocol:
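Membranes (50 µg protein/assay) in 50 mM Tris-HCl, 10 mM MgCl2, 1 mM EDTA, pH 7.4, incubated 120 min at 4 °C with [³H]MRE2029F20 and at least 6–8 compound concentrations. Nonspecific binding defined with 1 µM MRE 2029F20. GF/B filtration, scintillation counting. Ki via Cheng-Prusoff; n = 3–6.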

Chain of Adenosine receptor A2a (P29274 whole entry): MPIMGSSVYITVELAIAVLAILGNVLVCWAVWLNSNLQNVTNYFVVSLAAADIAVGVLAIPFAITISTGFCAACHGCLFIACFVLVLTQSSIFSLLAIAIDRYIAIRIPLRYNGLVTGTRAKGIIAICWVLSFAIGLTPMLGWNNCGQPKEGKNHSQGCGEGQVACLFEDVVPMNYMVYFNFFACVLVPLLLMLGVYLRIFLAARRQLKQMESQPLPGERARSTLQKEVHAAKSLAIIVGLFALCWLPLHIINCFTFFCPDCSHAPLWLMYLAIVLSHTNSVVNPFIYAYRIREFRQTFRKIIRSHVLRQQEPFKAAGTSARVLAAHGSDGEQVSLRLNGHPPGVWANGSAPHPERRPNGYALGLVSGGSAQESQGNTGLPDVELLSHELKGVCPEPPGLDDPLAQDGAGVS

For orientation: pKi means the Ki on a negative log10 scale, so that one unit is a factor of ten. Regarding `CCCn1c(=O)c2[nH]c(-c3cc(C)n(CC(=O)Nc4cccc(Cl)c4)n3)nc2n(CCC)c1=O`, the pKi on Adenosine receptor A3 is less than 6.00.

As for `CCCn1c(=O)c2[nH]c(-c3cc(C)n(CC(=O)Nc4ccc(Cl)cc4)n3)nc2n(CCC)c1=O`, the pKi at Adenosine receptor A1, at Adenosine receptor A2a and on Adenosine receptor A3 was less than 6.00 in each case.

Compound `CCCn1c(=O)c2[nH]c(-c3nn(CC(=O)Nc4ccc(Cl)cc4)c(C)c3Cl)nc2n(CCC)c1=O` had a pKi at Adenosine receptor A3 of less than 6.00.

`CCCn1c(=O)c2[nH]c(-c3ccn(CC(=O)Nc4ccc(Cl)cc4)n3)nc2n(CCC)c1=O` had a pKi at Adenosine receptor A3 of less than 6.00.

As to `CCCn1c(=O)c2[nH]c(-c3cc(C)n(CC(=O)Nc4ccc(Br)cc4)n3)nc2n(CCC)c1=O`, the pKi at Adenosine receptor A1, at Adenosine receptor A2a and on Adenosine receptor A3 was less than 6.00 in each case.

`CCCn1c(=O)c2[nH]c(-c3nn(CC(=O)Nc4ccc(Cl)cc4)c(C)c3Br)nc2n(CCC)c1=O` showed a pKi at Adenosine receptor A3 of less than 6.00.

At Adenosine receptor A3, `CCCn1c(=O)c2[nH]c(-c3cc(C)n(CC(=O)Nc4ccc(I)cc4)n3)nc2n(CCC)c1=O` had a pKi of less than 6.00.

For `CCCn1c(=O)c2[nH]c(-c3cc(C)n(CC(=O)Nc4ccc(C)cc4)n3)nc2n(CCC)c1=O`, on Adenosine receptor A3, the pKi is less than 6.00.

For the compound `CCCn1c(=O)c2[nH]c(-c3cc(C)n(CC(=O)Nc4ccc(F)cc4)n3)nc2n(CCC)c1=O`, the pKi on Adenosine receptor A3 is less than 6.00.

On to `CCCn1c(=O)c2[nH]c(-c3cc(C)n(CC(=O)Nc4ccccc4)n3)nc2n(CCC)c1=O`, for which the pKi on Adenosine receptor A3 was less than 6.00.

For `CCCn1c(=O)c2[nH]c(-c3cc(C)n(CC(=O)Nc4ccc(N(C)C)cc4)n3)nc2n(CCC)c1=O`, the pKi at Adenosine receptor A2b and at Adenosine receptor A3 was less than 6.00 throughout.

Consider `CCCn1c(=O)c2[nH]c(-c3cc(OCC(=O)Nc4ccc(OC)c(OC)c4)nn3C)nc2n(CCC)c1=O`, for which the pKi on Adenosine receptor A1, at Adenosine receptor A2a and on Adenosine receptor A3 was less than 6.00 throughout.

Turning to `CCCn1c(=O)c2[nH]c(-c3cc(CC)n(CC(=O)Nc4ccc(Cl)cc4)n3)nc2n(CCC)c1=O`, the pKi at Adenosine receptor A2b and on Adenosine receptor A3 was less than 6.00 throughout.

Compound `CCCn1c(=O)c2[nH]c(-c3cc(C)n(CC(=O)Nc4ccc(OC)c(OC)c4)n3)nc2n(CCC)c1=O` showed a pKi on Adenosine receptor A3 of less than 6.00.

`CCCn1c(=O)c2[nH]c(-c3cc(C)n(CC(=O)Nc4cccc5ccccc45)n3)nc2n(CCC)c1=O`: the pKi at Adenosine receptor A2b and on Adenosine receptor A3 was less than 6.00 throughout.

In the case of `CCCn1c(=O)c2[nH]c(-c3nn(CC(=O)Nc4ccc(Cl)cc4)c(C)c3I)nc2n(CCC)c1=O`, the pKi at Adenosine receptor A2b and at Adenosine receptor A3 was less than 6.00 in each case.

For the compound `CCCn1c(=O)c2[nH]c(-c3cc(C)n(CC(=O)Nc4ccc(Cl)c(Cl)c4)n3)nc2n(CCC)c1=O`, the pKi on Adenosine receptor A3 was less than 6.00.

For `CCCn1c(=O)c2[nH]c(-c3cc(C)n(CC(=O)Nc4ccc(OC)cc4)n3)nc2n(CCC)c1=O`, the pKi on Adenosine receptor A3 was less than 6.00.

`CCCn1c(=O)c2[nH]c(-c3cc(C)n(CC(=O)Nc4cccc(OC)c4)n3)nc2n(CCC)c1=O`: the pKi on Adenosine receptor A3 was less than 6.00.

As to `CCCn1c(=O)c2[nH]c(-c3cc(C)n(CC(=O)Nc4ccc(C)c(C)c4)n3)nc2n(CCC)c1=O`, the pKi on Adenosine receptor A3 is less than 6.00.
